Data taken from ChEMBL document CHEMBL1124746, “Synthesis and antitumor evaluation in mice of certain 7-deazapurine (pyrrolo[2,3-d]pyrimidine) and 3-deazapurine (imidazo[4,5-c]pyridine) nucleosides structurally related to sulfenosine, sulfinosine, and sulfonosine” (1990).

What was measured:
L1210 [1] = test: Tested for percent of L1210 cells killed by dose 37 mg/kg administered intraperitoneally; assay type: functional, Mus musculus; details: route intraperitoneal
How it was run: (§1)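 Female BDF1 mice (~18 g) were inoculated ip on day 0 with 1 × 10⁶ murine L1210 leukemia cells. They got a single ip bolus 24 h later of drug freshly dissolved in water, at 0.01 mL/g body weight. Controls received saline. The percentage of cells killed was estimated from residual leukemia body burden, using inoculum-response data relating inoculum size to postinoculation life span.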

L1210 [2] = test: Tested for post inoculation lifespan in L1210-inoculated mice at dose 37 mg/kg administered intraperitoneally; assay type: functional, Mus musculus; details: route intraperitoneal
How it was run: (§2)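 Female BDF1 mice (~18 g) were inoculated ip on day 0 with 1 × 10⁶ L1210 cells and treated once ip 24 h later with drug in water (0.01 mL/g); saline controls. Groups had six mice. %T/C = mean life span treated / mean life span control × 100, with T/C ≥ 125 taken as significant. Deaths were assigned to leukemia or drug toxicity by timing and necropsy.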

L1210 [3] = test: Tested for post inoculation lifespan in L1210-inoculated mice at dose 173 mg/kg administered intraperitoneally; assay type: functional, Mus musculus; details: route intraperitoneal; how it was run: as §2
L1210 [4] = test: Tested for percent of L1210 cells killed by dose 173 mg/kg administered intraperitoneally; details: Mus musculus, route intraperitoneal
L1210 [5] = test: Tested for percent of L1210 cells killed by dose 480 mg/kg administered intraperitoneally; assay type: functional, Mus musculus; details: route intraperitoneal; how it was run: as §1
L1210 [6] = test: Tested for post inoculation lifespan in L1210-inoculated mice at dose 480 mg/kg administered intraperitoneally; assay type: functional, Mus musculus; details: route intraperitoneal; how it was run: as §2
L1210 [7] = test: Tested for post inoculation lifespan in L1210-inoculated mice at dose 104 mg/kg administered intraperitoneally; assay type: functional, Mus musculus; details: route intraperitoneal; how it was run: as §2
L1210 [8] = test: Tested for percent of L1210 cells killed by dose 104 mg/kg administered intraperitoneally; assay type: functional, Mus musculus; details: route intraperitoneal; how it was run: as §1
L1210 [9] = test: Tested for post inoculation lifespan in L1210-inoculated mice at dose 288 mg/kg administered intraperitoneally; assay type: functional, Mus musculus; details: route intraperitoneal; how it was run: as §2
L1210 [10] = test: Tested for percent of L1210 cells killed by dose 288 mg/kg administered intraperitoneally; assay type: functional, Mus musculus; details: route intraperitoneal; how it was run: as §1
L1210 [11] = test: Tested for percent of L1210 cells killed by dose 800 mg/kg administered intraperitoneally; assay type: functional, Mus musculus; details: route intraperitoneal; how it was run: as §1
L1210 [12] = test: Tested for post inoculation lifespan in L1210-inoculated mice at dose 800 mg/kg administered intraperitoneally; assay type: functional, Mus musculus; details: route intraperitoneal; how it was run: as §2
L1210 [13] = test: Tested for percent of L1210 cells killed by dose 62 mg/kg administered intraperitoneally; assay type: functional, Mus musculus; details: route intraperitoneal; how it was run: as §1
L1210 [14] = test: Tested for post inoculation lifespan in L1210-inoculated mice at dose 62 mg/kg administered intraperitoneally; assay type: functional, Mus musculus; details: route intraperitoneal; how it was run: as §2
L1210 [15] = test: Tested for percent of L1210 cells killed by dose 173 mg/kg administered intraperitoneally; assay type: functional, Mus musculus; details: route intraperitoneal; how it was run: as §1

## Nc1nc(S)c2ccn(C3O[C@H](CO)[C@@H](O)[C@H]3O)c2n1 (stereo partly drawn)
L1210 [1]
  Cells killed: 0%
L1210 [2]
  T/C: 90%

## NSc1nc(N)nc2c1ccn2[C@H]1C[C@H](O)[C@@H](CO)O1
L1210 [3]
  T/C: 112%
L1210 [4]
  Cells killed: 46.64%

## Nc1nc(S(N)(=O)=O)c2ccn(C3O[C@H](CO)[C@@H](O)[C@H]3O)c2n1 (stereo partly drawn)
L1210 [5]
  Cells killed: 0%
L1210 [6]
  T/C: 100%

## N[S+]([O-])c1ncnc2c1ccn2[C@@H]1C[C@@H](O)[C@H](CO)O1 (stereo partly drawn)
L1210 [5]
  Cells killed: 60.59%
L1210 [6]
  T/C: 112%

## Nc1nc(S)c2ccn([C@H]3C[C@H](O)[C@@H](CO)O3)c2n1
L1210 [7]
  T/C: 105%
L1210 [8]
  Cells killed: 35.63%

## Nc1cc2c(ncn2C2O[C@H](CO)[C@@H](O)[C@H]2O)c(S)n1 (stereo partly drawn)
L1210 [7]
  T/C: 93%
L1210 [8]
  Cells killed: 0%

## NS(=O)(=O)c1ncnc2c1ccn2[C@H]1C[C@H](O)[C@@H](CO)O1
L1210 [9]
  T/C: 113%
L1210 [10]
  Cells killed: 67.94%

## NSc1nc(N)nc2c1ccn2C1O[C@H](CO)[C@@H](O)[C@H]1O (stereo partly drawn)
L1210 [7]
  T/C: 111%
L1210 [8]
  Cells killed: 66.6%

## Nc1cc2c(ncn2C2O[C@H](CO)[C@@H](O)[C@H]2O)c([S+](N)[O-])n1 (stereo partly drawn)
L1210 [11]
  Cells killed: 16.32%
L1210 [12]
  T/C: 102%

## Nc1nc([S+](N)[O-])c2ccn(C3O[C@H](CO)[C@@H](O)[C@H]3O)c2n1 (stereo partly drawn)
L1210 [9]
  T/C: 115%
L1210 [10]
  Cells killed: 76.93%

## NSc1nc(N)cc2c1ncn2C1O[C@H](CO)[C@@H](O)[C@H]1O (stereo partly drawn)
L1210 [13]
  Cells killed: 21.86%
L1210 [14]
  T/C: 103%

## Nc1nc([S+](N)[O-])c2ccn([C@@H]3C[C@@H](O)[C@H](CO)O3)c2n1 (stereo partly drawn)
L1210 [3]
  T/C: 100%
L1210 [15]
  Cells killed: 0%

## NSc1ncnc2c1ccn2[C@H]1C[C@H](O)[C@@H](CO)O1
L1210 [7]
  T/C: 101%
L1210 [8]
  Cells killed: 2%

## OC[C@H]1O[C@@H](n2ccc3c(S)ncnc32)C[C@@H]1O
L1210 [13]
  Cells killed: 0%
L1210 [14]
  T/C: 96%
